{
  "source": "ChEMBL document CHEMBL4041524",
  "about": "“Synthesis and Characterization of a Novel γ-Aminobutyric Acid Type A (GABAA) Receptor Ligand That Combines Outstanding Metabolic Stability, Pharmacokinetics, and Anxiolytic Efficacy” (J Med Chem, 2016)",
  "key": {"Liver [1]": {"test_system": "Liver", "test": "Metabolic stability in human liver microsomes assessed as compound remaining at 4 uM measured after 30 mins in presence of NADPH by LC-MS/MS analysis", "format": "ADME, microsome", "conditions": "0.5 h", "summary_of_the_method": "(§1)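 Human, mouse or rat liver microsomes were incubated with compound at 4 μM final for 30 min at 37 °C (n = 1). Percent of parent remaining was quantified by LC-MS/MS.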"}, "Liver [2]": {"test_system": "Liver", "test": "Metabolic stability in mouse liver microsomes assessed as compound remaining at 4 uM measured after 30 mins in presence of NADPH by LC-MS/MS analysis", "format": "ADME, microsome", "conditions": "0.5 h", "summary_of_the_method": "as §1"}, "Liver [3]": {"test_system": "Liver", "test": "Metabolic stability in rat liver microsomes assessed as compound remaining at 4 uM measured after 30 mins in presence of NADPH by LC-MS/MS analysis", "format": "ADME, microsome", "conditions": "0.5 h", "summary_of_the_method": "as §1"}, "[4]": {"test": "Cytotoxicity against HEK293T cells assessed as viable cells measured after 18 hrs by CellTiter-Glo assay", "format": "cell-based, HEK-293T", "conditions": "human, read-out: LD50", "summary_of_the_method": "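HEK293T cells were exposed to compound for 18 h (n = 4). Viable cells were quantified with CellTiter-Glo, and LD50 was derived.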"}, "[5]": {"test": "Total plasma concentration in Sprague-Dawley rat at 10 mg/kg, po measured after 15 mins by LC-MS/MS analysis", "format": "ADME, organism-based", "summary_of_the_method": "(§2)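 Sprague-Dawley rats (n = 3 per time point) were given 10 mg/kg p.o. Total plasma concentrations were taken at 15, 30, 60 and 120 min. Brain levels of the dosed ligand and of the carboxylic acid metabolite were taken at 60 or 120 min.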"}, "[6]": {"test": "Total plasma concentration in Sprague-Dawley rat at 10 mg/kg, po measured after 30 mins by LC-MS/MS analysis", "format": "ADME, organism-based", "summary_of_the_method": "as §2"}, "[7]": {"test": "Total plasma concentration in Sprague-Dawley rat at 10 mg/kg, po measured after 60 mins by LC-MS/MS analysis", "format": "ADME, organism-based", "summary_of_the_method": "as §2"}, "[8]": {"test": "Total plasma concentration in Sprague-Dawley rat at 10 mg/kg, po measured after 120 mins by LC-MS/MS analysis", "format": "ADME, organism-based", "summary_of_the_method": "as §2"}, "[9]": {"test": "Drug uptake in Sprague-Dawley rat brain at 10 mg/kg, po measured after 120 mins by LC-MS/MS analysis", "format": "ADME, organism-based", "conditions": "read-out: Drug uptake", "summary_of_the_method": "as §2"}, "Brain": {"test_system": "Brain", "test": "Drug metabolism in Sprague-Dawley rat brain assessed as (E)-8-ethynyl-6-(pyridin-2-yl)-4H-benzo[f]imidazo[1,5-a][1,4]diazepine-3-carboxylic acid formation at 10 mg/kg, po measured after 120 mins by LC-MS/MS analysis", "format": "ADME, organism-based", "conditions": "in vivo, 2 h", "summary_of_the_method": "as §2"}, "Mus musculus [10]": {"test_system": "Mus musculus", "test": "Anxiolytic-like activity in Swiss Webster mouse marble burying model of anxiety assessed as suppression of marble burying activity at 30 mg/kg, ip administered 30 mins prior to test relative to vehicle-control", "format": "functional, organism-based", "summary_of_the_method": "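Male NIH Swiss Webster mice (n = 10) received vehicle or compound at 10 or 30 mg/kg i.p. 30 min before marble burying testing. Sedation-like behaviour was noted by observation. Analysis was ANOVA with Dunnett's test vs vehicle.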"}, "Mus musculus [11]": {"test_system": "Mus musculus", "test": "Toxicity in Swiss mouse assessed as change in motor coordination by measuring number of falls from the rotating rod at 10 mg/kg, ip administered 30 mins prior to testing measured for 2 mins by rotarod test relative to control", "format": "organism-based", "conditions": "in vivo", "summary_of_the_method": "(§3)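 The same mice used for marble burying were placed on a rotarod at 4 r.p.m. for 2 min. No fall was scored success, one fall partial, and two falls failure.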"}, "Mus musculus [12]": {"test_system": "Mus musculus", "test": "Toxicity in Swiss mouse assessed as change in motor coordination by measuring number of falls from the rotating rod at 30 mg/kg, ip administered 30 mins prior to testing measured for 2 mins by rotarod test relative to control", "format": "organism-based", "conditions": "in vivo", "summary_of_the_method": "as §3"}, "[13]": {"molecular_target": "T1, GABA-A receptor; alpha-2/beta-3/gamma-2 (Homo sapiens) (UniProt P18507+P28472+P47869)", "test": "Modulation of recombinant GABA alpha2beta3gamma2 receptor (unknown origin) expressed in Xenopus laevis oocytes assessed as change in GABA-induced EC(3 to 6) current at 100 nM by two-electrode voltage clamp assay", "format": "cell-based", "summary_of_the_method": "(§4)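 Xenopus laevis oocytes expressing α1, α2, α3 or α5 β3γ2 GABAARs were recorded by two-electrode voltage clamp. Modulation of the GABA EC3-6 current (taken as 100%) was tested at 100 nM, 1 μM and 10 μM in the same cells. Values are mean ± SEM, n = 3–4.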"}, "[14]": {"molecular_target": "T2, GABA-A receptor; alpha-3/beta-3/gamma-2 (Homo sapiens) (UniProt P18507+P28472+P34903)", "test": "Modulation of recombinant GABA alpha3beta3gamma2 receptor (unknown origin) expressed in Xenopus laevis oocytes assessed as change in GABA-induced EC(3 to 6) current at 100 nM by two-electrode voltage clamp assay", "format": "cell-based", "summary_of_the_method": "as §4"}, "[15]": {"molecular_target": "T3, GABA-A receptor; alpha-1/beta-3/gamma-2 (Homo sapiens) (UniProt P14867+P18507+P28472)", "test": "Modulation of recombinant GABA alpha1beta3gamma2 receptor (unknown origin) expressed in Xenopus laevis oocytes assessed as change in GABA-induced EC(3 to 6) current at 1 uM by two-electrode voltage clamp assay", "format": "cell-based", "summary_of_the_method": "as §4"}, "[16]": {"molecular_target": "T1, GABA-A receptor; alpha-2/beta-3/gamma-2 (Homo sapiens)", "test": "Modulation of recombinant GABA alpha2beta3gamma2 receptor (unknown origin) expressed in Xenopus laevis oocytes assessed as change in GABA-induced EC(3 to 6) current at 1 uM by two-electrode voltage clamp assay", "format": "cell-based", "summary_of_the_method": "as §4"}, "[17]": {"molecular_target": "T2, GABA-A receptor; alpha-3/beta-3/gamma-2 (Homo sapiens)", "test": "Modulation of recombinant GABA alpha3beta3gamma2 receptor (unknown origin) expressed in Xenopus laevis oocytes assessed as change in GABA-induced EC(3 to 6) current at 1 uM by two-electrode voltage clamp assay", "format": "cell-based", "summary_of_the_method": "as §4"}, "[18]": {"molecular_target": "T4, GABA-A receptor; alpha-5/beta-3/gamma-2 (Homo sapiens) (UniProt P18507+P28472+P31644)", "test": "Modulation of recombinant GABA alpha5beta3gamma2 receptor (unknown origin) expressed in Xenopus laevis oocytes assessed as change in GABA-induced EC(3 to 6) current at 1 uM by two-electrode voltage clamp assay", "format": "cell-based", "summary_of_the_method": "as §4"}, "[19]": {"molecular_target": "T3, GABA-A receptor; alpha-1/beta-3/gamma-2 (Homo sapiens)", "test": "Modulation of recombinant GABA alpha1beta3gamma2 receptor (unknown origin) expressed in Xenopus laevis oocytes assessed as change in GABA-induced EC(3 to 6) current at 10 uM by two-electrode voltage clamp assay", "format": "cell-based", "summary_of_the_method": "as §4"}, "[20]": {"molecular_target": "T1, GABA-A receptor; alpha-2/beta-3/gamma-2 (Homo sapiens)", "test": "Modulation of recombinant GABA alpha2beta3gamma2 receptor (unknown origin) expressed in Xenopus laevis oocytes assessed as change in GABA-induced EC(3 to 6) current at 10 uM by two-electrode voltage clamp assay", "format": "cell-based", "summary_of_the_method": "as §4"}, "[21]": {"molecular_target": "T2, GABA-A receptor; alpha-3/beta-3/gamma-2 (Homo sapiens)", "test": "Modulation of recombinant GABA alpha3beta3gamma2 receptor (unknown origin) expressed in Xenopus laevis oocytes assessed as change in GABA-induced EC(3 to 6) current at 10 uM by two-electrode voltage clamp assay", "format": "cell-based", "summary_of_the_method": "as §4"}, "[22]": {"molecular_target": "T4, GABA-A receptor; alpha-5/beta-3/gamma-2 (Homo sapiens)", "test": "Modulation of recombinant GABA alpha5beta3gamma2 receptor (unknown origin) expressed in Xenopus laevis oocytes assessed as change in GABA-induced EC(3 to 6) current at 10 uM by two-electrode voltage clamp assay", "format": "cell-based", "summary_of_the_method": "as §4"}, "Rattus norvegicus": {"test_system": "Rattus norvegicus", "test": "Anxiolytic like activity in water-deprived Sprague-Dawley rat assessed as increase in water drinking time during punished period at 30 mg/kg, po administered 30 prior to testing by Vogel conflict test relative to vehicle control", "format": "functional", "summary_of_the_method": "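Water-deprived male Sprague-Dawley rats (n = 6–8) drank during unpunished and punished periods, with licking suppressed by mild shock in punished periods. Compounds were given 30 min before testing. Analysis was ANOVA with Dunnett's test.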"}, "[23]": {"molecular_target": "T3, GABA-A receptor; alpha-1/beta-3/gamma-2 (Homo sapiens)", "test": "Modulation of recombinant GABA alpha1beta3gamma2 receptor (unknown origin) expressed in Xenopus laevis oocytes assessed as change in GABA-induced EC(3 to 6) current by two-electrode voltage clamp assay", "format": "cell-based", "summary_of_the_method": "as §4"}, "[24]": {"molecular_target": "T1, GABA-A receptor; alpha-2/beta-3/gamma-2 (Homo sapiens)", "test": "Modulation of recombinant GABA alpha2beta3gamma2 receptor (unknown origin) expressed in Xenopus laevis oocytes assessed as change in GABA-induced EC(3 to 6) current by two-electrode voltage clamp assay", "format": "cell-based", "summary_of_the_method": "as §4"}, "[25]": {"molecular_target": "T2, GABA-A receptor; alpha-3/beta-3/gamma-2 (Homo sapiens)", "test": "Modulation of recombinant GABA alpha3beta3gamma2 receptor (unknown origin) expressed in Xenopus laevis oocytes assessed as change in GABA-induced EC(3 to 6) current by two-electrode voltage clamp assay", "format": "cell-based", "summary_of_the_method": "as §4"}, "[26]": {"molecular_target": "T4, GABA-A receptor; alpha-5/beta-3/gamma-2 (Homo sapiens)", "test": "Modulation of recombinant GABA alpha5beta3gamma2 receptor (unknown origin) expressed in Xenopus laevis oocytes assessed as change in GABA-induced EC(3 to 6) current by two-electrode voltage clamp assay", "format": "cell-based", "summary_of_the_method": "as §4"}},
  "note": "Activity calls are given as the source filed them. No cut-off for these calls is given here.",
  "data": [
    {"smiles": "C#Cc1ccc2c(c1)C(c1ccccn1)=NCc1c(C(=O)OCC)ncn1-2", "values": [
      {"measurement": "Stability", "setting": "Liver [1]", "result": 86, "unit": "%"},
      {"measurement": "Stability", "setting": "Liver [2]", "result": 57, "unit": "%"},
      {"measurement": "Stability", "setting": "Liver [3]", "result": 58, "unit": "%"},
      {"measurement": "CC50 at 18 h", "setting": "[4]", "result": "> 100", "unit": "µM"},
      {"measurement": "concentration at 0.25 h", "setting": "[5]", "result": "< 12.2", "unit": "nM"},
      {"measurement": "concentration at 0.5 h", "setting": "[6]", "result": "< 12.2", "unit": "nM"},
      {"measurement": "concentration at 1 h", "setting": "[7]", "result": "< 12.2", "unit": "nM"},
      {"measurement": "concentration at 2 h", "setting": "[8]", "result": "< 12.2", "unit": "nM"},
      {"measurement": "concentration at 2 h", "setting": "[9]", "result": "< 12.2", "unit": "nM"},
      {"measurement": "Drug metabolism", "setting": "Brain", "result": 10, "unit": "nM"},
      {"measurement": "Activity", "setting": "Mus musculus [10]", "result": "Active"},
      {"measurement": "Activity", "setting": "Mus musculus [11]", "result": "Toxic"},
      {"measurement": "Activity", "setting": "Mus musculus [12]", "result": "Toxic"},
      {"measurement": "Activity", "setting": "[13]", "result": 111, "unit": "%"},
      {"measurement": "Activity", "setting": "[14]", "result": 119, "unit": "%"},
      {"measurement": "Activity", "setting": "[15]", "result": 147, "unit": "%"},
      {"measurement": "Activity", "setting": "[16]", "result": 207, "unit": "%"},
      {"measurement": "Activity", "setting": "[17]", "result": 195, "unit": "%"},
      {"measurement": "Activity", "setting": "[18]", "result": 134, "unit": "%"},
      {"measurement": "Activity", "setting": "[19]", "result": 178, "unit": "%"},
      {"measurement": "Activity", "setting": "[20]", "result": 244, "unit": "%"},
      {"measurement": "Activity", "setting": "[21]", "result": 305, "unit": "%"},
      {"measurement": "Activity", "setting": "[22]", "result": 158, "unit": "%"},
      {"measurement": "Activity", "setting": "Rattus norvegicus", "result": "inactive"},
      {"measurement": "Activity", "setting": "[23]", "result": "Dose-dependent effect"},
      {"measurement": "Activity", "setting": "[24]", "result": "Dose-dependent effect"},
      {"measurement": "Activity", "setting": "[25]", "result": "Dose-dependent effect"},
      {"measurement": "Activity", "setting": "[26]", "result": "Dose-dependent effect"}
    ]}
  ]
}
